Measured values from ChEMBL document CHEMBL4312005, “Optimization of pyrrolizine-based Schiff bases with 4-thiazolidinone motif: Design, synthesis and investigation of cytotoxicity and anti-inflammatory potency” (Eur J Med Chem, 2020).
Each block holds one compound with its values, some of them ahead of it.

Assays:
MCF7 [1] = experiment: Antiproliferative activity against human MCF7 cells assessed as reduction in cell growth incubated for 72 hrs by MTT assay; assay type: functional, cell-based; details: MCF7, 72 h
How it was run: (§1)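 MTT assay on MCF-7, A2780, HT29 and normal MRC5 fibroblast lines (ATCC) grown in DMEM with 10% FBS. Cells exposed to compounds for 72 h, then reduced MTT read at 570 nm.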

[2] = Selectivity index, ratio of IC50 for cytotoxicity against human MRC5 cells to IC50 for antiproliferative activity against human MCF7 cells; details: MRC5 cells versus MCF7 cells
[3] = Selectivity index, ratio of IC50 for cytotoxicity against human MRC5 cells to IC50 for antiproliferative activity against human HT-29 cells; details: MRC5 cells versus HT-29 cells
A2780 = experiment: Antiproliferative activity against human A2780 cells assessed as reduction in cell growth incubated for 72 hrs by MTT assay; assay type: functional, cell-based; details: A2780, 72 h; how it was run: as §1
MCF7 [4] = experiment: Antiproliferative activity against human MCF7 cells assessed as cell viability at 5 uM incubated for 48 hrs by MTT assay (reference value: 100 %); assay type: functional; details: MCF7, 48 h, read-out: Activity
How it was run: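 Preliminary single-dose screen by MTT assay. MCF-7 cells grown in DMEM/10% FBS were exposed to 5 μM compound for 48 h, and growth% was determined. Values are mean ± S.D., n = 6.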

HT-29 = experiment: Antiproliferative activity against human HT-29 cells assessed as reduction in cell growth incubated for 72 hrs by MTT assay; assay type: functional, cell-based; details: HT-29, 72 h; how it was run: as §1
[5] = target: Prostaglandin G/H synthase 1 (Homo sapiens, UniProt P23219); experiment: Inhibition of human COX1 using arachidonic acid as substrate incubated for 2 mins by ELISA method
Chain of Prostaglandin G/H synthase 1 (P23219 whole entry): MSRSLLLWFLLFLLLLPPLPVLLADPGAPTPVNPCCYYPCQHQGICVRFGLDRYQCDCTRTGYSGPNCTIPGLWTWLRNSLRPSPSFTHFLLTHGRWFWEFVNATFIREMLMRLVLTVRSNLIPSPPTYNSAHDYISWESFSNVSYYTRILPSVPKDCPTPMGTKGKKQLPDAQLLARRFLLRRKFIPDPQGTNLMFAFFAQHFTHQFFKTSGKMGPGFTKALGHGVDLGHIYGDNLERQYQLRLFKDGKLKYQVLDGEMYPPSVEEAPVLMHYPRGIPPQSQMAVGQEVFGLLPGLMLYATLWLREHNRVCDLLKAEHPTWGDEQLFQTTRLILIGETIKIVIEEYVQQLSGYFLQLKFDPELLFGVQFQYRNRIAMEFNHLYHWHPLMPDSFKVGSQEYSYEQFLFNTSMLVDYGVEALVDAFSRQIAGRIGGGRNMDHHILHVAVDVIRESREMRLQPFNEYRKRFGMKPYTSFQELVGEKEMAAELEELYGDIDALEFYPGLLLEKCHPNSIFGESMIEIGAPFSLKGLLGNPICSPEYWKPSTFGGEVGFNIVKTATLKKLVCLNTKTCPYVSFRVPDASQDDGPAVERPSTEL

[6] = Selectivity index, ratio of IC50 for cytotoxicity against human MRC5 cells to IC50 for antiproliferative activity against human A2780 cells; details: MRC5 cells versus A2780 cells
MRC5 = experiment: Cytotoxicity against human MRC5 cells assessed as reduction in cell growth incubated for 72 hrs by MTT assay; assay type: cell-based; details: MRC5, 72 h; how it was run: as §1
Rattus norvegicus [7] = experiment: Antiinflammatory activity against albino rats assessed as inhibition of carrageenan-induced paw edema at 25 mg/kg, po measured after 4 hrs relative to control; assay type: functional
How it was run: (§2)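 Carrageenan rat paw edema (Winter method) in male and female adult albino rats (100-140 g). […] Swelling inhibition expressed as % of control at 2-4 h after carrageenan injection.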

Rattus norvegicus [8] = experiment: Antiinflammatory activity against albino rats assessed as inhibition of carrageenan-induced paw edema at 25 mg/kg, po measured after 2 hrs relative to control; assay type: functional; how it was run: as §2
Rattus norvegicus [9] = experiment: Antiinflammatory activity against albino rats assessed as inhibition of carrageenan-induced paw edema at 0.5 mmol, po measured after 4 hrs relative to control; assay type: functional; how it was run: as §2
Rattus norvegicus [10] = experiment: Antiinflammatory activity against albino rats assessed as inhibition of carrageenan-induced paw edema at 0.5 mmol, po measured after 2 hrs relative to control; assay type: functional; how it was run: as §2
MCF7 [11] = experiment: Induction of apoptosis in human MCF7 cells assessed as necrotic cells at 1 uM incubated for 24 hrs by annexin V FITC and propidium iodide staining based flow cytometry (reference value: 4.1 to […]); assay type: functional
MCF7 [12] = experiment: Induction of apoptosis in human MCF7 cells assessed as late apoptotic cells at 1 uM incubated for 24 hrs by annexin V FITC and propidium iodide staining based flow cytometry (reference value: 0 to 2.5 %); assay type: functional
MCF7 [13] = experiment: Cell cycle arrest in human MCF7 cells assessed as G2/M phase accumulation at 1 uM incubated for 24 hrs by propidium iodide based flow cytometry (reference value: 17.2 to 26.8 %); assay type: functional
MCF7 [14] = experiment: Induction of apoptosis in human MCF7 cells assessed as necrotic cells at 5 uM incubated for 24 hrs by annexin V FITC and propidium iodide staining based flow cytometry (reference value: 4.1 to […]); assay type: functional
MCF7 [15] = experiment: Induction of apoptosis in human MCF7 cells assessed as early apoptotic cells at 10 uM incubated for 24 hrs by annexin V FITC and propidium iodide staining based flow cytometry (reference value: 0 to 9 %); assay type: functional
MCF7 [16] = experiment: Induction of apoptosis in human MCF7 cells assessed as necrotic cells at 10 uM incubated for 24 hrs by annexin V FITC and propidium iodide staining based flow cytometry (reference value: 4.1 to […]); assay type: functional
MCF7 [17] = experiment: Cell cycle arrest in human MCF7 cells assessed as G1 accumulation at 5 uM incubated for 24 hrs by propidium iodide based flow cytometry (reference value: 49.6 to 55.1 %); assay type: functional
MCF7 [18] = experiment: Induction of apoptosis in human MCF7 cells assessed as late apoptotic cells at 5 uM incubated for 24 hrs by annexin V FITC and propidium iodide staining based flow cytometry (reference value: 0 to 2.5 %); assay type: functional
MCF7 [19] = experiment: Cell cycle arrest in human MCF7 cells assessed as S phase accumulation at 5 uM incubated for 24 hrs by propidium iodide based flow cytometry (reference value: 17.3 to 28.5 %); assay type: functional
MCF7 [20] = experiment: Induction of apoptosis in human MCF7 cells assessed as late apoptotic cells at 10 uM incubated for 24 hrs by annexin V FITC and propidium iodide staining based flow cytometry (reference value: 0 to 2.5 %); assay type: functional
MCF7 [21] = experiment: Cell cycle arrest in human MCF7 cells assessed as G1 accumulation at 1 uM incubated for 24 hrs by propidium iodide based flow cytometry (reference value: 49.6 to 55.1 %); assay type: functional
MCF7 [22] = experiment: Induction of apoptosis in human MCF7 cells assessed as early apoptotic cells at 1 uM incubated for 24 hrs by annexin V FITC and propidium iodide staining based flow cytometry (reference value: 0 to 9 %); assay type: functional
MCF7 [23] = experiment: Cell cycle arrest in human MCF7 cells assessed as G2/M phase accumulation at 10 uM incubated for 24 hrs by propidium iodide based flow cytometry (reference value: 17.2 to 26.8 %); assay type: functional
MCF7 [24] = experiment: Induction of apoptosis in human MCF7 cells assessed as viable cells at 1 uM incubated for 24 hrs by annexin V FITC and propidium iodide staining based flow cytometry (reference value: 76 to 95.9 %); assay type: functional; details: MCF7, 24 h, read-out: Activity
MCF7 [25] = experiment: Cell cycle arrest in human MCF7 cells assessed as G1 accumulation at 10 uM incubated for 24 hrs by propidium iodide based flow cytometry (reference value: 49.6 to 55.1 %); assay type: functional
MCF7 [26] = experiment: Cell cycle arrest in human MCF7 cells assessed as subG1 accumulation at 10 uM incubated for 24 hrs by propidium iodide based flow cytometry (reference value: 0.6 to 3 %); assay type: functional
MCF7 [27] = experiment: Induction of apoptosis in human MCF7 cells assessed as viable cells at 10 uM incubated for 24 hrs by annexin V FITC and propidium iodide staining based flow cytometry (reference value: 76 to 95.9 %); assay type: functional; details: MCF7, 24 h, read-out: Activity
MCF7 [28] = experiment: Cell cycle arrest in human MCF7 cells assessed as subG1 accumulation at 5 uM incubated for 24 hrs by propidium iodide based flow cytometry (reference value: 0.6 to 3 %); assay type: functional
MCF7 [29] = experiment: Cell cycle arrest in human MCF7 cells assessed as S phase accumulation at 1 uM incubated for 24 hrs by propidium iodide based flow cytometry (reference value: 17.3 to 28.5 %); assay type: functional
MCF7 [30] = experiment: Cell cycle arrest in human MCF7 cells assessed as subG1 accumulation at 1 uM incubated for 24 hrs by propidium iodide based flow cytometry (reference value: 0.6 to 3 %); assay type: functional
MCF7 [31] = experiment: Cell cycle arrest in human MCF7 cells assessed as S phase accumulation at 10 uM incubated for 24 hrs by propidium iodide based flow cytometry (reference value: 17.3 to 28.5 %); assay type: functional
MCF7 [32] = experiment: Cell cycle arrest in human MCF7 cells assessed as G2/M phase accumulation at 5 uM incubated for 24 hrs by propidium iodide based flow cytometry (reference value: 17.2 to 26.8 %); assay type: functional
MCF7 [33] = experiment: Induction of apoptosis in human MCF7 cells assessed as viable cells at 5 uM incubated for 24 hrs by annexin V FITC and propidium iodide staining based flow cytometry (reference value: 76 to 95.9 %); assay type: functional; details: MCF7, 24 h, read-out: Activity
MCF7 [34] = experiment: Induction of apoptosis in human MCF7 cells assessed as early apoptotic cells at 5 uM incubated for 24 hrs by annexin V FITC and propidium iodide staining based flow cytometry (reference value: 0 to 9 %); assay type: functional

- IC50 (MCF7 [1]): 0.5 µM
- IC50 (A2780): 4.16 µM
- IC50 (HT-29): 2.97 µM
- IC50 [5]: > 100 µM
SMILES: N#Cc1c(/N=C/c2ccccc2)c(C(=O)Nc2ccc(Br)cc2)n2c1CCC2
- selectivity ratio [2]: 2 to 52
- selectivity ratio [3]: 2 to 52
- viability at 5 µM (MCF7 [4]): 73%
- selectivity ratio [6]: 2 to 52
- IC50 (MRC5): 9 µM

- IC50 (MCF7 [1]): 1.43 µM
- IC50 (A2780): 15.6 µM
- IC50 (HT-29): 0.14 µM
- IC50 [5]: 27.2 µM
SMILES: CC/C=N/c1c(C#N)c2n(c1C(=O)Nc1ccccc1)CCCC2
- IC50 (MRC5): 1.53 µM

SMILES: Cc1ccc(-c2cc(C(F)(F)F)nn2-c2ccc(S(N)(=O)=O)cc2)cc1 [CELECOXIB]
- inhibition in vivo at 25 mg/kg (Rattus norvegicus [7]): 67.4%
- inhibition in vivo at 25 mg/kg (Rattus norvegicus [8]): 37%

- IC50 (MCF7 [1]): 0.47 µM
- IC50 (A2780): 0.11 µM
- IC50 (HT-29): 0.12 µM
- IC50 [5]: > 100 µM
SMILES: CCC1SCC(=O)N1c1c(C#N)c2n(c1C(=O)Nc1ccc(C)cc1)CCC2 (centres undefined)
- selectivity ratio [2]: 3 to 15
- selectivity ratio [6]: 3 to 15
- IC50 (MRC5): 1.7 µM

- IC50 (MCF7 [1]): 0.74 µM
- IC50 (A2780): 0.58 µM
- IC50 (HT-29): 1.02 µM
- IC50 [5]: 15.6 µM
SMILES: CC/C=N/c1c(C#N)c2n(c1C(=O)Nc1ccc(Cl)cc1)CCC2
- inhibition (INH) (Rattus norvegicus [9]): 24.06%
- inhibition (INH) (Rattus norvegicus [10]): 19.17%
- IC50 (MRC5): 0.17 µM

- IC50 (MCF7 [1]): 0.14 µM
- IC50 (A2780): 0.27 µM
- IC50 (HT-29): 0.89 µM
- IC50 [5]: 14.2 µM
SMILES: CC/C=N/c1c(C#N)c2n(c1C(=O)Nc1ccc(Br)cc1)CCC2
- selectivity ratio [2]: 24 to 152
- selectivity ratio [3]: 24 to 152
- viability at 5 µM (MCF7 [4]): 49%
- selectivity ratio [6]: 24 to 152
- IC50 (MRC5): 21.2 µM

- IC50 (MCF7 [1]): 0.49 µM
- IC50 (A2780): 0.47 µM
- IC50 (HT-29): 14.5 µM
- IC50 [5]: 72 µM
SMILES: N#Cc1c(/N=C/c2ccc(O)cc2)c(C(=O)Nc2ccc(Br)cc2)n2c1CCC2
- Activity (MCF7 [11]): 14.3%
- Activity (MCF7 [12]): 9.8%
- Activity (MCF7 [13]): 14.2%
- selectivity ratio [2]: 2 to 52
- Activity (MCF7 [14]): 17.8%
- Activity (MCF7 [15]): 5%
- Activity (MCF7 [16]): 20.6%
- Activity (MCF7 [17]): 28.9%
- Activity (MCF7 [18]): 7.4%
- Activity (MCF7 [19]): 49.7%
- Activity (MCF7 [20]): 5.2%
- Activity (MCF7 [21]): 31.7%
- Activity (MCF7 [22]): 10.2%
- Activity (MCF7 [23]): 19.8%
- viability at 1 µM (MCF7 [24]): 65.7%
- Activity (MCF7 [25]): 27.9%
- selectivity ratio [3]: 2 to 52
- Activity (MCF7 [26]): 0.8%
- viability at 10 µM (MCF7 [27]): 69.2%
- inhibition (INH) (Rattus norvegicus [9]): 44.51%
- inhibition (INH) (Rattus norvegicus [10]): 28.15%
- Activity (MCF7 [28]): 0.4%
- viability at 5 µM (MCF7 [4]): 69%
- Activity (MCF7 [29]): 54.1%
- Activity (MCF7 [30]): 0.4%
- Activity (MCF7 [31]): 51.9%
- Activity (MCF7 [32]): 22%
- viability at 5 µM (MCF7 [33]): 66.3%
- Activity (MCF7 [34]): 8.6%
- selectivity ratio [6]: 2 to 52
- IC50 (MRC5): 25 µM

- IC50 (MCF7 [1]): 0.84 µM
- IC50 (A2780): 3.88 µM
- IC50 (HT-29): 0.61 µM
- IC50 [5]: 27.7 µM
SMILES: CC/C=N/c1c(C#N)c2n(c1C(=O)Nc1ccc(C)cc1)CCC2
- IC50 (MRC5): 0.56 µM
